According to paper PMC4083110 (Molecular & Cellular Proteomics : MCP, 2014):
Entries after “also recorded” stand apart in the source; their conditions may differ.

Tests used:
Shp2/PTPN11 SH2 domain = biological target: T1, Shp2/PTPN11 SH2 domain (Homo sapiens, UniProt Q06124); test: FP saturation binding, construct not stated; conditions: result in words
T1 sequence (Q06124 2-593): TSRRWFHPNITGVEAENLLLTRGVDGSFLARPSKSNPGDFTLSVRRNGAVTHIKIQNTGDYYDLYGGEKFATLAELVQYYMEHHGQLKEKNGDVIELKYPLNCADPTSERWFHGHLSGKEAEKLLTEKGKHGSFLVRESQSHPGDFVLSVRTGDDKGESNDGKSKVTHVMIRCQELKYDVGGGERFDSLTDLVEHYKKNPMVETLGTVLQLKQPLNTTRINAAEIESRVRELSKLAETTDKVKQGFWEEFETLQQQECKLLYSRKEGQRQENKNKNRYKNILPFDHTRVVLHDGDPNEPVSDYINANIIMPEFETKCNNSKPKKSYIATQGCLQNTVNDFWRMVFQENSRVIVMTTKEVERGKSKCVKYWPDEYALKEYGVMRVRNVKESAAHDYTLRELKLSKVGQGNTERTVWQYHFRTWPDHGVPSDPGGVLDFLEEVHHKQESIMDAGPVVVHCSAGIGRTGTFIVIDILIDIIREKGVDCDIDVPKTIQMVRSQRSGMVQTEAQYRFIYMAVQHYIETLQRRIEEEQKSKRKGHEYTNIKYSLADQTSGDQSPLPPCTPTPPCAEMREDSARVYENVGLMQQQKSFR
In short: (§1)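 Multi-SH2 genes were used as tandem proteins that kept the linker residues. Automated high-throughput FP saturation binding was run against 178 synthetic phosphopeptides from RTK, GAB1 and androgen receptor tyrosine sites. Millipolarization readings were fitted to P_obs = Pmax·[Protein]/(K_D+[Protein]) by least squares regression to give K_D.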

CRK SH2 domain = CRK SH2 domain (Homo sapiens, UniProt P46108); test: FP saturation binding; conditions: result in words
In short: as §1

[1] = biological target: T2, SHC1 PTB domain (SHC1.PTB) (Homo sapiens, UniProt P29353); test: FP saturation binding; conditions: result in words
T2 sequence (P29353 156-339 limits assumed): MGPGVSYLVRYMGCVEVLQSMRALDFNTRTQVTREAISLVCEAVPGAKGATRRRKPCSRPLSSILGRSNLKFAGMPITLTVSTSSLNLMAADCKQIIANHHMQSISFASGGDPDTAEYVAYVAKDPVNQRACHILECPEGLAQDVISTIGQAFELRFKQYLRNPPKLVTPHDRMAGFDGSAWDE
In short: as §1

[2] = biological target: PIK3R-derived SH2 domains; test: FP saturation binding, domain family; set-up: species or system human; conditions: for recruitment of PIK3R (PI3KR) SH2 domains: FP, result in words
In short: as §1

[3] = tested on: 93 SH2 domains and 2 phosphotyrosine binding (PTB) domains; test: High throughput FP, whole domain panel; set-up: species or system human; conditions: result in words
In short: as §1

[4] = biological target: PLCG1 (NC tandem domain), PLCG1.NC (Homo sapiens, UniProt P19174); test: FP saturation binding; conditions: result in words
In short: as §1

[5] = biological target: PIK3R3 (C-terminal domain), PIK3R3.C (Homo sapiens, UniProt Q92569); test: FP saturation binding; conditions: result in words
In short: as §1

[6] = tested on: c-Src family kinase SH2 domains; test: FP saturation binding, domain family; set-up: species or system human; conditions: result in words
In short: as §1

SHC1 SH2 domain = biological target: T3, SHC1 SH2 domain (Homo sapiens, UniProt P29353); test: FP saturation binding; conditions: result in words
T3 sequence (P29353 488-579 limits assumed): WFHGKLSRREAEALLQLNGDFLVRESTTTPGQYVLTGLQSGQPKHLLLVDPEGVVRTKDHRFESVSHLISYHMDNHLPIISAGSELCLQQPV
In short: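 Tandem SH2 proteins were kept with their linkers. Synthetic phosphotyrosine peptides were run in automated high-throughput FP saturation binding. Millipolarization was fitted to Pobs = Pmax·[Protein]/(KD+[Protein]) by least squares to give KD per protein/peptide pair.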

[7] = tested on: tensin family SH2 domains; test: FP saturation binding, domain family; set-up: species or system human; conditions: result in words
In short: as §1

SH2D1B SH2 domain = biological target: T4, SH2D1B SH2 domain (Homo sapiens, UniProt O14796); test: FP saturation binding; conditions: result in words
T4 sequence (O14796 5-101 limits assumed): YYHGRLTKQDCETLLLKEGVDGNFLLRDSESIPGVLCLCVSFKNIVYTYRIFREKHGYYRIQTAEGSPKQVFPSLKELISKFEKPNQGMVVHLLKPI
In short: as §1

PLCG1 SH2 domains = biological target: T5, PLCG1 SH2 domains (Homo sapiens, UniProt P19174); test: FP saturation binding, construct not stated; conditions: result in words
T5 sequence (P19174 550-756 limits assumed): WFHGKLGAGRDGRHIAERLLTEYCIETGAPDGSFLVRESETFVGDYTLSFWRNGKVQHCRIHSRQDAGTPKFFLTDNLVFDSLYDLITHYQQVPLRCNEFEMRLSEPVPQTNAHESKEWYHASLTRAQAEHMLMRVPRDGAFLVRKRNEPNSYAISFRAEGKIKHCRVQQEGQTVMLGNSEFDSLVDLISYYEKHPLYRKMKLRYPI
In short: as §1

PLCG2 SH2 domains = biological target: T6, PLCG2 SH2 domains (Homo sapiens, UniProt P16885); test: FP saturation binding, construct not stated; conditions: result in words
T6 sequence (P16885 532-735 limits assumed): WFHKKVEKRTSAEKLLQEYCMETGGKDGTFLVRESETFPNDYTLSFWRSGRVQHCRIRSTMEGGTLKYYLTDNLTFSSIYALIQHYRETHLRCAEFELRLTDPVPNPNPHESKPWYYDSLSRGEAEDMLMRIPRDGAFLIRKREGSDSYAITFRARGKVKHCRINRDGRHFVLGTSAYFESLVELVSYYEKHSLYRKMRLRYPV
In short: as §1

SRC SH2 domain = SRC SH2 domain (Homo sapiens, UniProt P12931); test: FP saturation binding; conditions: result in words
In short: as §1

RASA1 SH2 domains = biological target: T7, RASA1 SH2 domains (Homo sapiens, UniProt P20936); test: FP saturation binding, construct not stated; conditions: result in words
T7 sequence (P20936 181-441 limits assumed): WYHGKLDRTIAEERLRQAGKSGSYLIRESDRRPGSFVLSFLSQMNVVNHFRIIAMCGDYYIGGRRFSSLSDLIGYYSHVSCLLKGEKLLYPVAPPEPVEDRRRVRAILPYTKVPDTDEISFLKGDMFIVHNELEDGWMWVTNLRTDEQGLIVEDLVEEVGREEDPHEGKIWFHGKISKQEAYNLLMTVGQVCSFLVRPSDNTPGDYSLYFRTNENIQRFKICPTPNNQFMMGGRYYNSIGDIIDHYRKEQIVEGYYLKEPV
In short: as §1

CRKL SH2 domain = CRKL SH2 domain (Homo sapiens, UniProt P46109); test: FP saturation binding; conditions: result in words
In short: as §1

SH2D1A SH2 domain = SH2D1A SH2 domain (Homo sapiens, UniProt O60880); test: FP saturation binding; conditions: result in words
In short: as §1

PIK3R1 SH2 domains = PIK3R1 SH2 domains (Homo sapiens, UniProt P27986); test: FP saturation binding, construct not stated; conditions: result in words
In short: as §1

PIK3R3 SH2 domains = test: FP saturation binding, construct not stated; set-up: species or system human; conditions: result in words
In short: as §1

CRK SH2 domain, sequence (P46108 13-118 limits assumed): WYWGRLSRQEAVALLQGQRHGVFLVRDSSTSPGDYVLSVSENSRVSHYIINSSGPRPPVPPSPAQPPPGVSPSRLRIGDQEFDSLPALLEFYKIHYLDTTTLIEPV
CRKL SH2 domain, sequence (P46109 14-102 limits assumed): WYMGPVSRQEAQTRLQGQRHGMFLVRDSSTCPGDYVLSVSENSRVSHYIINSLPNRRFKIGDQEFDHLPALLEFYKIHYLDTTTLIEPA
SH2D1A SH2 domain, sequence (O60880 6-104 limits assumed): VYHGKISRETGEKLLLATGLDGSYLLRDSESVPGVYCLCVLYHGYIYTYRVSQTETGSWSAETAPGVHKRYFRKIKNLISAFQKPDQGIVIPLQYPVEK
PIK3R1 SH2 domains, sequence (P27986 2-724): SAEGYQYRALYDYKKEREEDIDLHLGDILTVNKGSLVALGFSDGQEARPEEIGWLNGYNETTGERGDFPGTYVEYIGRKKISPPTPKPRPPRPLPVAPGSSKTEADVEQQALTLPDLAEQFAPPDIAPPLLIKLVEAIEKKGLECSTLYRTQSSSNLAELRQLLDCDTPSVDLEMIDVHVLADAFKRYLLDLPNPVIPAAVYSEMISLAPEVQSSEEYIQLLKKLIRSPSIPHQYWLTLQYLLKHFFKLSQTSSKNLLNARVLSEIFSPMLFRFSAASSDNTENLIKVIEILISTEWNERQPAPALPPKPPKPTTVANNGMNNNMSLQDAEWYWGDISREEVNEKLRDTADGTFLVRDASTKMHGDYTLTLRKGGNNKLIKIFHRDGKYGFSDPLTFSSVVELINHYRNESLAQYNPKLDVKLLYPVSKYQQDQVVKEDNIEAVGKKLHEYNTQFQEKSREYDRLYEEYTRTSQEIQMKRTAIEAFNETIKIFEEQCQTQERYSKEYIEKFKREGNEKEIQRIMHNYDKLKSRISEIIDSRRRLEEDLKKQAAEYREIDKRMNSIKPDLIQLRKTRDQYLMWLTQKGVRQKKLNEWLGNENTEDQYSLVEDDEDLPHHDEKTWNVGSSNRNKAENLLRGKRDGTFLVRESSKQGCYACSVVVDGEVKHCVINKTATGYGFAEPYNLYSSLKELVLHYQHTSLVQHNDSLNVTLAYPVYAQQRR

With DITVXLLQGRRLd [c-Met Tyr(P)-1295] the “recruitment of Shp2/PTPN11 SH2 domain” value (Shp2/PTPN11 SH2 domain) was “recruit”.

For KLKRXAWKRRWFd [GAB1 Tyr(P)-24], the “recruitment of CRK SH2 domain” value (CRK SH2 domain) was “CRK SH2 domain recruitment” and the “interaction with SHC1 PTB domain” value [1] was “interactions were observed”.

With STNEXMDMKPGVd [c-Kit Tyr(P)-721] the midpoint dissociation constants ([2]; FP saturation binding, all PIK3R SH2 domains, in words) was “sub-micromolar” and the “recruitment of PIK3R (PI3KR) SH2 domains” value [2] was “highest affinity”.

YSGPXGDMRLETd [AR Tyr(P)-534] was tested, and the “recruitment across the SH2 domain panel” value [3] was “interacted with few SH2 domains”, the “recruitment of PLCG1 (NC tandem domain)” value [4] was “did recruit” and the “recruitment of PIK3R3 (C-terminal domain)” value [5] was “did recruit”. For the same substance, the “recruitment of c-Src family kinase SH2 domains” value [6] was “did not recruit”.

QQMIXDSPPSRAd [GAB1 Tyr(P)-242] was tested, and the “recruitment of CRK SH2 domain” value (CRK SH2 domain) was “no CRK SH2 domain interactions”.

For LQPEXCPDPLYEd [c-Met Tyr(P)-1307], the “recruitment of Shp2/PTPN11 SH2 domain” value (Shp2/PTPN11 SH2 domain) was “recruit” and the “recruitment of PIK3R (PI3KR) SH2 domains” value [2] was “moderate recruitment”.

With DPQDXLLLINCQd [GAB1 Tyr(P)-183] the “interaction with SHC1 SH2 domain” value (SHC1 SH2 domain) was “interactions were identified” and the “interaction with SHC1 PTB domain” value [1] was “interactions were observed”.

With DVWSXGIFLWELd [c-Kit Tyr(P)-855] the “recruitment of CRK SH2 domain” value (CRK SH2 domain) was “recruited” and the “recruitment of tensin family SH2 domains” value [7] was “recruited”.

With IGEHXVHVNATYd [c-Met Tyr(P)-1349] the “recruitment of SH2D1B SH2 domain” value (SH2D1B SH2 domain) was “moderate affinity” and the “recruitment of PLCG1 SH2 domains” value (PLCG1 SH2 domains) was “moderate affinity”.

With QSRDXYNFPLALd [AR Tyr(P)-362] the “recruitment of PLCG2 SH2 domains” value (PLCG2 SH2 domains) was “recruitment sites”, the “interaction with SRC SH2 domain” value (SRC SH2 domain) was “interacted” and the “recruitment of RASA1 SH2 domains” value (RASA1 SH2 domains) was “interacted”. The “recruitment of PIK3R (PI3KR) SH2 domains” value [2] was “interacted; also recorded: relatively high affinity” and the “recruitment of PLCG1 SH2 domains” value (PLCG1 SH2 domains) was “interacted; also recorded: recruitment sites”.

With TDSSXCIPTAGMd [GAB1 Tyr(P)-373] the “recruitment of CRK SH2 domain” value (CRK SH2 domain) was “no CRK SH2 domain interactions”, the “interaction with SHC1 SH2 domain” value (SHC1 SH2 domain) was “interactions were identified” and the “recruitment of PLCG1 SH2 domains” value (PLCG1 SH2 domains) was “confirmed”.

In the case of DSSLXNLPRSYSd [GAB1 Tyr(P)-259], the “recruitment of CRK SH2 domain” value (CRK SH2 domain) is reported as “no CRK SH2 domain interactions” and the “recruitment of CRKL SH2 domain” value (CRKL SH2 domain) is reported as “CRKL SH2 domain interactions”.

LPIDXYFPPQKTd [AR Tyr(P)-551] was tested, and the “recruitment of PLCG2 SH2 domains” value (PLCG2 SH2 domains) was “recruitment sites” and the “recruitment of PLCG1 SH2 domains” value (PLCG1 SH2 domains) was “recruitment sites”.

In the case of CVAPXPSLLSSEd [c-Met Tyr(P)-1365], the “recruitment of SH2D1A SH2 domain” value (SH2D1A SH2 domain) is reported as “interactions”, the “recruitment of SH2D1B SH2 domain” value (SH2D1B SH2 domain) is reported as “interactions” and the “recruitment of Shp2/PTPN11 SH2 domain” value (Shp2/PTPN11 SH2 domain) is reported as “recruit”. The “recruitment of c-Src family kinase SH2 domains” value [6] was “interactions”, the “recruitment of RASA1 SH2 domains” value (RASA1 SH2 domains) was “interactions” and the “recruitment of PLCG1 SH2 domains” value (PLCG1 SH2 domains) was “interactions”. For the same substance, the “recruitment of tensin family SH2 domains” value [7] was “interactions”.

For PGNTXQIPRTFPd [GAB1 Tyr(P)-317], the “recruitment of RASA1 SH2 domains” value (RASA1 SH2 domains) was “confirmed”.

QEANXVPMTPGTd [GAB1 Tyr(P)-472] was tested, and the “recruitment of PIK3R1” value (PIK3R1 SH2 domains) was “confirmed” and the “recruitment of PIK3R3” value (PIK3R3 SH2 domains) was “high affinity”.
